# Data from ChEMBL document CHEMBL3603784, “Novel hybrids of 3-n-butylphthalide and edaravone: Design, synthesis and evaluations as potential anti-ischemic stroke agents” (2015).
# Activity calls are given as the source filed them. The rule behind the calls is not given here.
# Columns and labels:
# [1] = Antiplatelet activity in rabbit platelet rich plasma assessed as inhibition of ADP-induced platelet aggregation at 0.1 mM preincubated for 5 mins followed by ADP addition measured after 5 mins by Born's turbidimetric method relative to control; format: functional; conditions: Oryctolagus cuniculus
# In short: (§1)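 Rabbit PRP was taken from centrifugation supernatant, and PPP was obtained at 3000 rpm for 10 min. PRP was pretreated in duplicate with test agent or vehicle for 5 min at 37 °C, then given ADP (10 µM) or AA (1 mM). Aggregation was followed turbidimetrically by optical density. Results are % inhibition versus vehicle-treated, inducer-exposed samples, n = 6, mean ± SD.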
# [2] = Neuroprotective activity against H2O2-induce cell damage in rat PC12 cells assessed as cell viability at 10 uM preincubated for 1 hr followed by H2O2 induction measured after 3 hrs by MTT assay (reference value: 50.85%); format: functional; conditions: PC-12, read-out: Activity
# PC-12 [3] = assay: Antioxidant activity in rat PC12 cells assessed as reduction of H2O2/Fe2+-mediated hydroxyl radical formation at 10 uM preincubated for 1 hr followed by H2O2/Fe2+ addition by Griess assay; format: functional
# In short: (§2)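 PC12 cells grown in DMEM with 10% heat-inactivated horse serum, 5% FBS, 1.0 mM sodium pyruvate, penicillin/streptomycin, 37 °C, 5% CO2. Cells pretreated in triplicate for 1 h, then exposed to 1 mM H2O2/20 µM Fe2+ (pH 7.4). After a medium change, cells were collected in 0.5 mL phosphate buffer (pH 7.4). Hydroxyl radical activity was read by Griess assay.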
# PC-12 [4] = assay: Antioxidant activity in rat PC12 cells assessed as reduction of NADH-mediated superoxide anion radical formation at 10 uM preincubated for 1 hr followed by NADH addition by NBT assay; format: functional
# In short: (§3)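 PC12 cells were cultured as for the other PC12 assays and pretreated in triplicate for 1 h. Each tube then received DMSO, 468 µM NADH and 300 µM NBT. Superoxide activity was read by NBT assay, with DMSO used to fully dissolve the formazan.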
# [5] = Antiplatelet activity in rabbit platelet rich plasma assessed as inhibition of arachidonic acid-induced platelet aggregation at 0.1 mM preincubated for 5 mins followed by arachidonic acid addition measured after 5 mins by Born's turbidimetric method relative to control; format: functional; conditions: Oryctolagus cuniculus; in short: as §1
# [6] = Neuroprotective activity against H2O2-induce cell damage in rat PC12 cells assessed as cell viability at 1 uM preincubated for 1 hr followed by H2O2 induction measured after 3 hrs by MTT assay (reference value: 50.85%); format: functional; conditions: PC-12, read-out: Activity
# PC-12 [7] = assay: Neuroprotective activity against H2O2-induce cell damage in rat PC12 cells assessed as cell viability at 10 uM preincubated for 1 hr followed by H2O2 induction measured after 3 hrs by MTT assay; format: functional, cell-based
# [8] = Antiplatelet activity in rabbit platelet rich plasma assessed as inhibition of ADP-induced platelet aggregation at 0.1 mM preincubated for 5 mins followed by ADP addition measured after 5 mins by Born's turbidimetric method in presence of edaravone relative to control; format: functional; conditions: Oryctolagus cuniculus; in short: as §1
# [9] = Antiplatelet activity in rabbit platelet rich plasma assessed as inhibition of arachidonic acid-induced platelet aggregation at 0.1 mM preincubated for 5 mins followed by arachidonic acid addition measured after 5 mins by Born's turbidimetric method in presence of edaravone relative to control; format: functional; conditions: Oryctolagus cuniculus; in short: as §1
# [10] = Neuroprotective activity against H2O2-induce cell damage in rat PC12 cells assessed as cell viability at 10 uM preincubated for 1 hr followed by H2O2 induction measured after 3 hrs by MTT assay in presence of edaravone (reference value: 50.85%); format: functional; conditions: PC-12, read-out: Activity
# PC-12 [11] = assay: Antioxidant activity in rat PC12 cells assessed as reduction of H2O2/Fe2+-mediated hydroxyl radical formation at 10 uM preincubated for 1 hr followed by H2O2/Fe2+ addition by Griess assay in presence of edaravone; format: functional; in short: as §2
# PC-12 [12] = assay: Antioxidant activity in rat PC12 cells assessed as reduction of NADH-mediated superoxide anion radical formation at 10 uM preincubated for 1 hr followed by NADH addition by NBT assay in presence of edaravone; format: functional; in short: as §3
# [13] = Antiplatelet activity in rabbit platelet rich plasma assessed as inhibition of ADP-induced platelet aggregation at 0.1 mM preincubated for 5 mins followed by ADP addition measured after 5 mins by Born's turbidimetric method in presence of NBP relative to control; format: functional; conditions: Oryctolagus cuniculus; in short: as §1
# [14] = Antiplatelet activity in rabbit platelet rich plasma assessed as inhibition of arachidonic acid-induced platelet aggregation at 0.1 mM preincubated for 5 mins followed by arachidonic acid addition measured after 5 mins by Born's turbidimetric method in presence of NBP relative to control; format: functional; conditions: Oryctolagus cuniculus; in short: as §1
# [15] = Neuroprotective activity against H2O2-induce cell damage in rat PC12 cells assessed as cell viability at 10 uM preincubated for 1 hr followed by H2O2 induction measured after 3 hrs by MTT assay in presence of NBP (reference value: 50.85%); format: functional; conditions: PC-12, read-out: Activity
# PC-12 [16] = assay: Antioxidant activity in rat PC12 cells assessed as reduction of H2O2/Fe2+-mediated hydroxyl radical formation at 10 uM preincubated for 1 hr followed by H2O2/Fe2+ addition by Griess assay in presence of NBP; format: functional; in short: as §2
# PC-12 [17] = assay: Antioxidant activity in rat PC12 cells assessed as reduction of NADH-mediated superoxide anion radical formation at 10 uM preincubated for 1 hr followed by NADH addition by NBT assay in presence of NBP; format: functional; in short: as §3
SMILES,inhibition at 100 µM [1] [%],viability at 10 µM [2] [%],Activity (PC-12 [3]) [U/ml],Activity (PC-12 [4]) [U/L],inhibition at 100 µM [5] [%],other results
Clc1ccccc1CN1CCc2sccc2C1 [TICLOPIDINE],11.5,67.2,15.0616,26.9592,,
CCCCC(OC(C)=O)c1ccccc1C(=O)Oc1cc(C(F)(F)F)nn1-c1ccccc1 (centres undefined),26.9,,,,29.3,
CCCCC(OC(C)=O)c1ccccc1C(=O)Oc1cc(C(F)(F)F)nn1-c1cccc(Cl)c1 (centres undefined),31.2,,,,21.2,
CCCCC(OC(C)=O)c1ccccc1C(=O)Oc1cc(C(F)(F)F)nn1-c1ccc(OC)cc1 (centres undefined),19.9,,,,37.7,
CCCCC(OC(C)=O)c1ccccc1C(=O)Oc1cc(C)nn1-c1cccc(Cl)c1 (centres undefined),35.2,,,,46.1,
CCCCC(OC(C)=O)c1ccccc1C(=O)Oc1cc(C)nn1-c1ccc(C)cc1 (centres undefined),21.3,86,,,20.5,
CCCCC(OC(C)=O)c1ccccc1C(=O)Oc1cc(C)nn1-c1ccc(OC)cc1 (centres undefined),30.2,,,,29.4,
CCCCC(OC(C)=O)c1ccccc1C(=O)Oc1cc(C(F)(F)F)nn1-c1ccc(Cl)cc1 (centres undefined),23.2,83,,,26.6,
CCCCC(OC(C)=O)c1ccccc1C(=O)Oc1cc(C(F)(F)F)nn1-c1ccc(F)cc1 (centres undefined),13.6,,,,27.5,
CC(=O)Oc1ccccc1C(=O)O [ASPIRIN],,77.4,30.6956,79.3793,16.2,
CCCCC(OC(C)=O)c1ccccc1C(=O)Oc1cc(C)nn1-c1ccc([N+](=O)[O-])cc1 (centres undefined),33.9,85.2,,,39.6,
CCCCC(OC(C)=O)c1ccccc1C(=O)Oc1cc(C)nn1-c1ccc(F)cc1 (centres undefined),31.8,93.3,65.51,141.49,59.9,viability at 1 µM [6]: 88.1%
CC1=NN(c2ccc(F)cc2)C(=O)C1,13.5,,31.7447,117.579,24.3,Activity (PC-12 [7]): Active
CCCCC(OC(C)=O)c1ccccc1C(=O)Oc1cc(C(F)(F)F)nn1-c1ccc([N+](=O)[O-])cc1 (centres undefined),15.4,87.3,,,21.3,
CCCCC(OC(C)=O)c1ccccc1C(=O)O (centres undefined),17.7,,17.6015,56.1954,27.7,Activity (PC-12 [7]): Active
CCCCC1OC(=O)c2ccccc21 (racemic) [RAC-3-N-BUTYLPHTHALIDE],22.9,71,16.2026,36.7429,14.1,inhibition at 100 µM [8]: 28.1%; inhibition at 100 µM [9]: 42.5%; viability at 10 µM [10]: 76.6%; Activity (PC-12 [11]): 36.8347 U/ml; Activity (PC-12 [12]): 140.787 U/L
CCCCC(OC(C)=O)c1ccccc1C(=O)Oc1cc(C(F)(F)F)nn1-c1ccc(C)cc1 (centres undefined),25.5,,,,40.7,
CC1=NN(c2ccccc2)C(=O)C1 [EDARAVONE],24.8,76.9,25.2753,97.6942,25.5,inhibition at 100 µM [13]: 28.1%; inhibition at 100 µM [14]: 42.5%; viability at 10 µM [15]: 76.6%; Activity (PC-12 [16]): 36.8347 U/ml; Activity (PC-12 [17]): 140.787 U/L
CCCCC(OC(C)=O)c1ccccc1C(=O)Oc1cc(C)nn1-c1ccccc1 (centres undefined),23,,,,15.4,
CCCCC(OC(C)=O)c1ccccc1C(=O)Oc1cc(C)nn1-c1ccc(Cl)cc1 (centres undefined),29.3,,,,40.3,
